Activity calls are given as the source filed them. No cut-off for these calls is given here.

Tested on in one data set: not listed separately
Description: (§1) Hepatoprotective activity in rat WB-F344 cells assessed as inhibition of D-galactosamine-induced cytotoxicity at 10 uM after 1 hrs by MTT assay relative to control treated before D-galactosamine challenge. Type of data set: functional. The conditions noted are these: WB-F344, 1 h. The method, boiled down:
(§2)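 WB-F344 rat hepatic epithelial stem-like cells, 1 × 10⁴ per well in DMEM with 3% fetal calf serum and penicillin/streptomycin, precultured 24 h at 37 °C in 5% CO₂. Test samples were added in fresh medium for 1 h, then cells were exposed to 40 mM D-galactosamine for 24 h. Readout was MTT 0.5 mg/mL for 3.5 h, formazan dissolved in DMSO, OD at 492 nm. Inhibition (%) = (OD sample − OD control)/(OD normal − OD control) × 100. Values are mean ± SD, n = 3.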
In general terms: Formazan colour is commonly taken as a measure of viable cells.
The term inhibition denotes the drop in the measured response relative to a control, in per cent. Take `COc1cc(C(=O)OC[C@@]2(O)CO[C@@H](OC[C@H]3O[C@@H](Oc4c(OC)cc5ccc(=O)oc5c4OC)[C@H](O)[C@@H](O)[C@@H]3O)[C@@H]2O)cc(OC)c1O` [ERYCIBOSIDE F]: the inhibition at 10 µM is 15.5%. On the same count and under the same terms, the figure for `COc1cc(C(=O)O[C@H]2C[C@](O)(C(=O)O)C[C@H](O)[C@H]2OC(=O)/C=C/c2ccc(O)c(O)c2)cc(OC)c1O` is 42.2%; for `COC(=O)c1cc(OC)c2c(c1-c1c(CO)cc(OC)c3c1OCO3)OCO2` [BICYCLOL] it is 11.2%.

The subject of the next data set is WB-F344. Described as §1. Type of data set: functional.
Conditions: not given
In a few lines: as §2
On to `COc1cc2cc(-c3cc4cc(OC)c(O)cc4oc3=O)c(=O)oc2cc1O`, for which the outcome was inactive. On the same count and under the same terms, the result for `COc1cc(C(=O)OC[C@@]2(O)CO[C@@H](O[C@H]3[C@H](Oc4cc5oc(=O)ccc5cc4OC)O[C@H](CO)[C@@H](O)[C@@H]3O)[C@@H]2O)ccc1O` reads “inactive”. The same measure, in the same setting: the entry for `COC(=O)[C@@]1(O)C[C@@H](OC(=O)/C=C/c2ccc(O)c(O)c2)[C@H](O)[C@H](OC(=O)c2cc(OC)c(O)c(OC)c2)C1` is “inactive”.

Tested on in a further data set: not listed separately
Briefly: Cytotoxicity against rat WB-F344 cells assessed as cell survival rate after 1 hr at 10 uM by MTT assay. Type of data set: cell-based. The conditions noted are these: read-out: Survival. The method, boiled down: (§3)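 WB-F344 rat hepatic epithelial stem-like cells were seeded at 1 × 10⁴ cells/well in DMEM with 3% FCS, penicillin and streptomycin, and precultured 24 h at 37 °C in 5% CO₂. Test sample was added in fresh medium for 1 h, then 40 mM D-galactosamine for 24 h; parallel wells without D-galactosamine gave cytotoxicity. MTT (0.5 mg/mL) was added for 3.5 h, formazan dissolved in DMSO and read at 492 nm. Survival is % of normal, mean ± SD, n = 3.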
As to `COc1cc2ccc(=O)oc2cc1O[C@@H]1O[C@H](CO[C@@H]2OC[C@](O)(CO)[C@H]2OC(=O)c2cc(OC)c(O)c(OC)c2)[C@@H](O)[C@H](O)[C@H]1O` [ERYCIBOSIDE B], the viability at 1 h, 10 µM worked out at 47%.

Tested on in a further data set: not listed separately
Briefly: Cytotoxicity against rat WB-F344 cells assessed as cell survival rate after 1 hr at 100 uM by MTT assay. Type of data set: cell-based. The conditions noted are these: read-out: Survival. In a few lines:
as §3
Regarding `COc1cc(C(=O)OC[C@@]2(O)CO[C@@H](OC[C@H]3O[C@@H](Oc4c(OC)cc5ccc(=O)oc5c4OC)[C@H](O)[C@@H](O)[C@@H]3O)[C@@H]2O)cc(OC)c1O` [ERYCIBOSIDE F], the viability at 1 h, 100 µM was determined as 44%. The same measure, in the same setting: the result for `COc1cc(C(=O)O[C@H]2C[C@](O)(C(=O)O)C[C@H](O)[C@H]2OC(=O)/C=C/c2ccc(O)c(O)c2)cc(OC)c1O` reads 61%; that for `COC(=O)c1cc(OC)c2c(c1-c1c(CO)cc(OC)c3c1OCO3)OCO2` [BICYCLOL], 38%.

For another data set, the system named is WB-F344. Briefly: Hepatoprotective activity in rat WB-F344 cells assessed as inhibition of D-galactosamine-induced cytotoxicity at 100 uM after 1 hrs by MTT assay relative to control treated before D-galactosamine challenge.
Conditions: not given
Regarding `COc1cc(C(=O)OC[C@@]2(O)CO[C@@H](OC[C@H]3O[C@@H](OCCc4ccc(O)cc4)[C@H](O)[C@@H](O)[C@@H]3O)[C@@H]2O)cc(OC)c1O`, the result was inactive. Same read-out and setting: the entry for `CCCCOC(=O)[C@]1(O)C[C@@H](O)[C@@H](O)[C@H](OC(=O)/C=C/c2ccc(O)c(O)c2)C1` is “inactive”; for `COc1cc2cc(Oc3cc4oc(=O)ccc4cc3OC)c(=O)oc2cc1O` it is “Active”; for `COc1cc(C(=O)O[C@@H]2[C@@H](OC(=O)/C=C/c3ccc(O)c(O)c3)C[C@@](O)(C(=O)O)C[C@@H]2O)cc(OC)c1O` it is “inactive”.

In the case of `COc1cc(C(=O)OC[C@@]2(O)CO[C@@H](OC[C@H]3O[C@@H](OC(C)C)[C@H](O)[C@@H](O)[C@@H]3O)[C@@H]2O)cc(OC)c1O`, the outcome was inactive. The same measure, in the same setting: the result for `COc1cc(/C=C/C(=O)NCCc2ccc(O)cc2)ccc1O` reads “inactive”; that for `O=C(O)/C=C/c1ccc(O)c(O)c1`, “inactive”; that for `COc1cc(C(=O)O)ccc1O`, “inactive”. Still for that read-out and setting: the entry for `COc1cc2ccc(=O)oc2cc1O[C@@H]1O[C@H](CO[C@@H]2OC[C@](O)(COC(=O)c3cc(OC)c(O)c(OC)c3)[C@H]2O)[C@@H](O)[C@H](O)[C@H]1O` is “inactive”; for `O=C(/C=C/c1ccc(O)c(O)c1)O[C@@H]1C[C@](O)(C(=O)O)C[C@@H](O)[C@H]1O` it is “inactive”. Consider `COC(=O)[C@]1(O)C[C@@H](O)[C@@H](O)[C@H](OC(=O)/C=C/c2ccc(O)c(O)c2)C1`, for which the result was inactive. Same read-out and setting: the result for `CCOC(=O)[C@]1(O)C[C@@H](O)[C@@H](OC(=O)/C=C/c2ccc(O)c(O)c2)[C@H](OC(=O)/C=C/c2ccc(O)c(O)c2)C1` reads “inactive”; that for `COc1cc(C(=O)OC[C@@]2(O)CO[C@@H](OC[C@H]3O[C@@H](Oc4cc(OC)c(OC)c(OC)c4)[C@H](O)[C@@H](O)[C@@H]3O)[C@@H]2O)cc(OC)c1O`, “inactive”. On the same count and under the same terms, the result for `O=C(/C=C/c1ccc(O)cc1)NCCc1ccc(O)cc1` reads “inactive”.

As for `COc1cc(C(=O)O[C@H]2C[C@](O)(C(=O)O)C[C@H](OC(=O)/C=C/c3ccc(O)c(O)c3)[C@H]2O)cc(OC)c1O`, the outcome was inactive. Take `CCOC(=O)[C@]1(O)C[C@@H](O)[C@@H](O)[C@H](OC(=O)/C=C/c2ccc(O)c(O)c2)C1`: the outcome was inactive. Same read-out and setting: the result for `COc1cc(C(=O)OC[C@@]2(O)CO[C@@H](OC[C@H]3O[C@@H](Oc4cc5oc(=O)ccc5cc4OC)[C@H](O)[C@@H](O)[C@@H]3O)[C@@H]2O)ccc1O` reads “inactive”; that for `O=C(O)c1ccc(O)c(O)c1`, “inactive”; that for `COc1cc2ccc(=O)oc2cc1O[C@@H]1O[C@H](CO)[C@@H](O)[C@H](O)[C@H]1O[C@@H]1OC[C@](O)(COC(=O)c2cc(OC)c(O)c(OC)c2)[C@H]1O`, “inactive”.

The values are drawn from ChEMBL document CHEMBL1154898, “Hepatoprotective constituents from the roots and stems of Erycibe hainanesis” (J Nat Prod, 2010).
